Measurements: ChEMBL document CHEMBL1134388, “Nonpeptide cholecystokinin-2 receptor agonists” (J Med Chem, 2001)
Active and inactive are the calls of the source. The rule behind the calls is not given here.

Columns and labels:
[1] = molecular target: T1, Gastrin/cholecystokinin type B receptor (Mus musculus) (UniProt P56481); assay: Antagonistic activity against CCK2 receptor in mouse cortex assay using [125 I]-BH-CCK-8S; assay type: functional, tissue-based
T1 sequence (whole entry): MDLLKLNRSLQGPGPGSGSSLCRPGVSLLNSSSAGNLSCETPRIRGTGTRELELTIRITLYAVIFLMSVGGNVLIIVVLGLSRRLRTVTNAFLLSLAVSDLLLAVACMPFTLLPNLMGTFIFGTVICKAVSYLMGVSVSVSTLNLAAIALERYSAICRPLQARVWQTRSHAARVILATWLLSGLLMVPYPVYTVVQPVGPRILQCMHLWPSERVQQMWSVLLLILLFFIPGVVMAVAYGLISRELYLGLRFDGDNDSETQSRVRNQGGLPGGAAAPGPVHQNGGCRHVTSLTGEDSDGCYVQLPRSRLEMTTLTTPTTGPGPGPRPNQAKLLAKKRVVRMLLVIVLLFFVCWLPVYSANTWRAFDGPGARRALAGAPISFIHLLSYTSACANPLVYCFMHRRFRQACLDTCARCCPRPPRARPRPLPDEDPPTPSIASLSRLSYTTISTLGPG
Method in brief: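 Radioligand competition binding to CCK2 sites in mouse cerebral cortex homogenates against 20 pM [125I]BH-CCK-8S; pKB reported as mean ± SEM from at least three separate experiments.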

[2] = molecular target: T2, Gastrin/cholecystokinin type B receptor (Rattus norvegicus) (UniProt P30553); assay: Antagonistic activity against CCK2 receptor in rat stomach; assay type: functional, tissue-based
T2 sequence (whole entry): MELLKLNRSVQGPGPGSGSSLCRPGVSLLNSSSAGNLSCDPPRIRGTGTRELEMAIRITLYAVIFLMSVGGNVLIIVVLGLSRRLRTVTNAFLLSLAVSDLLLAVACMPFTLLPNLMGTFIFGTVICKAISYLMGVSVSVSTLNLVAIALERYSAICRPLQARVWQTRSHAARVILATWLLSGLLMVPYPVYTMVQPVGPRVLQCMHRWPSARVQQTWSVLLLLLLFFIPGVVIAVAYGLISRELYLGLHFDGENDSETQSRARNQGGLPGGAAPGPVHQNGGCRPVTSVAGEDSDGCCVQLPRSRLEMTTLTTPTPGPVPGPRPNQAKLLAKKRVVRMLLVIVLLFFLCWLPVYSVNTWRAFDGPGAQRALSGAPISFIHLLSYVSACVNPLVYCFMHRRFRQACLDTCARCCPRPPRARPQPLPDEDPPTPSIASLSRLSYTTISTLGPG

Mus musculus [3] = organism: Mus musculus; assay: Effect on acid secretion was determined in isolated,lumen-perfused immature mouse stomach; Acid secretion; assay type: functional
Method in brief: (§1)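 Isolated, lumen-perfused mouse stomach; compound applied alone and acid secretion observed, scored as present or absent. Tested as bis(N-methyl-D-glucamine) salts.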

Mus musculus [4] = organism: Mus musculus; assay: Charecterization of agonist response of ligand in mouse stomach bioassay; assay type: functional
Mus musculus [5] = organism: Mus musculus; assay: Charecterization of agonist response of ligand in mouse stomach bioassay measured as affinity of L-365260; assay type: functional
Mus musculus [6] = organism: Mus musculus; assay: Effect on acid secretion was determined in isolated,lumen-perfused immature mouse stomach; No acid secretion; assay type: functional; method in brief: as §1

SMILES	pKB [1]	pKB [2]	Acid secretion (Mus musculus [3])	pA50 (Mus musculus [4])	pKB (Mus musculus [5])	Kb (Mus musculus [5]; read-out: pA2 (converted))	Acid secretion (Mus musculus [6])
Cn1ccc2cc(C(=O)N[C@@H](Cc3ccccc3)C(=O)Nc3cc(C(=O)O)cc(C(=O)O)c3)c(C(=O)NCC34CC5CC(CC(C5)C3)C4)cc21 (stereo in doubt; 4) [listing 2 of 2 here]	–	–	–	8.69	7.02	–	–
O=C(O)c1cc(NC(=O)[C@H](Cc2ccccc2)NC(=O)c2cc3cc[nH]c3cc2C(=O)NCC23CC4CC(CC(C4)C2)C3)cc(C(=O)O)c1	8.96	9.9	–	–	–	–	–
Cn1ccc2cc(C(=O)N[C@@H](Cc3ccccc3)C(=O)Nc3cc(C(=O)O)cc(C(=O)O)c3)c(C(=O)NCC34CC5CC(CC(C5)C3)C4)cc21 (stereo in doubt; 3) [listing 2 of 2 here]	–	–	–	8.4	7.04	–	–
CSCC[C@H](NC(=O)[C@H](Cc1c[nH]c2ccccc12)NC(=O)CCNC(=O)OC(C)(C)C)C(=O)N[C@@H](CC(=O)O)C(=O)N[C@@H](Cc1ccccc1)C(N)=O [PENTAGASTRIN]	–	–	–	7.73	–	9.77 nM	–
O=C(O)c1cc(NC(=O)[C@H](Cc2ccccc2)NC(=O)c2cc3[nH]ccc3cc2C(=O)NCC23CC4CC(CC(C4)C2)C3)cc(C(=O)O)c1	7.87	9.26	–	–	–	–	inactive

Continued, in another order:

pKB [1]	pKB [2]	SMILES	Acid secretion (Mus musculus [3])	pA50 (Mus musculus [4])	pKB (Mus musculus [5])	Kb (Mus musculus [5]; read-out: pA2 (converted))	Acid secretion (Mus musculus [6])
9.43	8.99	Cn1ccc2cc(C(=O)N[C@@H](Cc3ccccc3)C(=O)Nc3cc(C(=O)O)cc(C(=O)O)c3)c(C(=O)NCC34CC5CC(CC(C5)C3)C4)cc21 (stereo in doubt; 4) [listing 1 of 2 here]	Active	–	–	–	–
7.52	6.86	CCCCn1ccc2cc(C(=O)NCC34CC5CC(CC(C5)C3)C4)c(C(=O)N[C@@H](Cc3ccccc3)C(=O)Nc3cc(C(=O)O)cc(C(=O)O)c3)cc21	Active	–	–	–	–
8.42	9.8	Cn1ccc2cc(C(=O)N[C@@H](Cc3ccccc3)C(=O)Nc3cc(C(=O)O)cc(C(=O)O)c3)c(C(=O)NCC34CC5CC(CC(C5)C3)C4)cc21 (stereo in doubt; 3) [listing 1 of 2 here]	Active	–	–	–	–
7.6	8.95	Cn1cnc2cc(C(=O)N[C@@H](Cc3ccccc3)C(=O)Nc3cc(C(=O)O)cc(C(=O)O)c3)c(C(=O)NCC34CC5CC(CC(C5)C3)C4)cc21	Active	–	–	–	–
8.44	7.35	CCCCn1ccc2cc(C(=O)N[C@@H](Cc3ccccc3)C(=O)Nc3cc(C(=O)O)cc(C(=O)O)c3)c(C(=O)NCC34CC5CC(CC(C5)C3)C4)cc21	Active	–	–	–	–
8.74	8.72	CC(=O)n1ccc2cc(C(=O)N[C@@H](Cc3ccccc3)C(=O)Nc3cc(C(=O)O)cc(C(=O)O)c3)c(C(=O)NCC34CC5CC(CC(C5)C3)C4)cc21	–	–	–	–	–
8.36	8.57	Cn1ccc2cc(C(=O)NCC34CC5CC(CC(C5)C3)C4)c(C(=O)N[C@@H](Cc3ccccc3)C(=O)Nc3cc(C(=O)O)cc(C(=O)O)c3)cc21	Active	7.94	–	–	–
